Data as given in article PMC10582678 (Clinical and Translational Science, 2023).

Test: Safety, adverse events, multiple ascending doses
Assay type: in vivo, human
Settings: for AEs / Abdominal discomfort / Constipation / Decreased leukocyte count / Decreased lymphocyte count / Decreased neutrophil count / Dermatitis allergic / Dyspepsia / Increased ALT / Increased AST / Increased blood bilirubin / Increased blood creatinine / Lethargy / Mouth ulceration / Oropharyngeal pain / Sinus arrythmia / Upper respiratory tract infection / Increased blood cholesterol / Treatment discontinuation due to AEs / Increased blood triglycerides: n (%)
Summary of the method: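 Safety was monitored by vital signs, clinical laboratory tests, physical examination, 12-lead ECG, AEs and SAEs. AEs were coded with MedDRA 23.1 and graded by CTCAE 5.0. Subjects were discharged 6 days after the last dose, with a follow-up visit 8–14 days after the last dose. The safety set comprised randomized subjects who received active drug or placebo and had post-dose safety data.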

[1] = 18 subjects, MAD 200 to 600 mg for 10 days

In the case of N#CN1C[C@H](n2nc(-c3ccc(Oc4ccc(Cl)cn4)cc3)c(C(N)=O)c2N)CCC12CC2 [SN1011, 5-amino-3-(4-((5-chloro-2-pyridinyl)oxy)phenyl)-1-((6R)-4-cyano-4-azaspiro[2.5]octan-6-yl)-1H-pyrazole-4-carboxamide], the blood triglycerides increased [1] is reported as 33.3%, the leucocyte count decreased [1] is reported as 22.2% and the neutrophil count decreased [1] is reported as 27.8%. The “number of AEs” value [1] was 34, the “subjects who experienced AEs” value [1] was 66.7% and the “subjects with at least a treatment-related AE (TRAE)” value (18 subjects, MAD 200 to 600 mg, all grade 1 or 2) was 61.1%. For the same compound, the AEs (MAD 200 mg QD, any grade) was 3 (50.0), the Abdominal discomfort (MAD 200 mg QD, any grade) was 0 and the Constipation (MAD 200 mg QD, any grade) was 0. For the same compound, the Decreased leukocyte count (MAD 200 mg QD, any grade) was 1 (16.7), the Decreased lymphocyte count (MAD 200 mg QD, any grade) was 0 and the Decreased neutrophil count (MAD 200 mg QD, any grade) was 1 (16.7). For the same compound, the Dermatitis allergic (MAD 200 mg QD, any grade) was 0, the Dyspepsia (MAD 200 mg QD, any grade) was 0 and the “Increased ALT” value (MAD 200 mg QD, any grade) was 1 (16.7). For the same compound, the “Increased AST” value (MAD 200 mg QD, any grade) was 1 (16.7), the Increased blood bilirubin (MAD 200 mg QD, any grade) was 1 (16.7) and the Increased blood creatinine (MAD 200 mg QD, any grade) was 0. The Lethargy (MAD 200 mg QD, any grade) was 0, the Mouth ulceration (MAD 200 mg QD, any grade) was 0 and the Oropharyngeal pain (MAD 200 mg QD, any grade) was 0. The Sinus arrythmia (MAD 200 mg QD, any grade) was 0, the “Upper respiratory tract infection” value (MAD 200 mg QD, any grade) was 0 and the Increased blood cholesterol (MAD 200 mg QD) was 0. For the same compound, the “Treatment discontinuation due to AEs” value (MAD 200 mg QD) was 0, the AEs (MAD 400 mg QD, any grade) was 4 (66.7) and the Abdominal discomfort (MAD 400 mg QD, any grade) was 0. For the same compound, the Constipation (MAD 400 mg QD, any grade) was 0, the Decreased leukocyte count (MAD 400 mg QD, any grade) was 1 (16.7) and the Decreased lymphocyte count (MAD 400 mg QD, any grade) was 0. The Decreased neutrophil count (MAD 400 mg QD, any grade) was 2 (33.3), the Dermatitis allergic (MAD 400 mg QD, any grade) was 0 and the Dyspepsia (MAD 400 mg QD, any grade) was 0. For the same compound, the “Increased ALT” value (MAD 400 mg QD, any grade) was 0, the “Increased AST” value (MAD 400 mg QD, any grade) was 0 and the Increased blood bilirubin (MAD 400 mg QD, any grade) was 0. For the same compound, the Increased blood creatinine (MAD 400 mg QD, any grade) was 2 (33.3), the Increased blood triglycerides (MAD 400 mg QD, any grade) was 2 (33.3) and the Lethargy (MAD 400 mg QD, any grade) was 0. The Mouth ulceration (MAD 400 mg QD, any grade) was 0, the Sinus arrythmia (MAD 400 mg QD, any grade) was 1 (16.7) and the “Upper respiratory tract infection” value (MAD 400 mg QD, any grade) was 1 (16.7). The Increased blood cholesterol (MAD 400 mg QD) was 0, the “Treatment discontinuation due to AEs” value (MAD 400 mg QD) was 0 and the AEs (MAD 600 mg QD, any grade) was 5 (83.3). The Abdominal discomfort (MAD 600 mg QD, any grade) was 1 (16.7), the Constipation (MAD 600 mg QD, any grade) was 1 (16.7) and the Decreased leukocyte count (MAD 600 mg QD, any grade) was 2 (33.3). For the same compound, the Decreased lymphocyte count (MAD 600 mg QD, any grade) was 1 (16.7), the Decreased neutrophil count (MAD 600 mg QD, any grade) was 2 (33.3) and the Dermatitis allergic (MAD 600 mg QD, any grade) was 2 (33.3). For the same compound, the Dyspepsia (MAD 600 mg QD, any grade) was 1 (16.7), the “Increased ALT” value (MAD 600 mg QD, any grade) was 1 (16.7) and the “Increased AST” value (MAD 600 mg QD, any grade) was 1 (16.7). For the same compound, the Increased blood bilirubin (MAD 600 mg QD, any grade) was 1 (16.7), the Increased blood creatinine (MAD 600 mg QD, any grade) was 0 and the Increased blood triglycerides (MAD 600 mg QD, any grade) was 2 (33.3). The Lethargy (MAD 600 mg QD, any grade) was 1 (16.7), the Mouth ulceration (MAD 600 mg QD, any grade) was 1 (16.7) and the Oropharyngeal pain (MAD 600 mg QD, any grade) was 1 (16.7). For the same compound, the Sinus arrythmia (MAD 600 mg QD, any grade) was 0, the Increased blood cholesterol (MAD 600 mg QD) was 0 and the “Treatment discontinuation due to AEs” value (MAD 600 mg QD) was 0. The AEs (MAD All SN1011, N = 18) was 12 (66.7), the Abdominal discomfort (MAD All SN1011, N = 18) was 1 (5.6) and the Constipation (MAD All SN1011, N = 18) was 1 (5.6). For the same compound, the Decreased leukocyte count (MAD All SN1011, N = 18) was 4 (22.2), the Decreased lymphocyte count (MAD All SN1011, N = 18) was 1 (5.6) and the Decreased neutrophil count (MAD All SN1011, N = 18) was 5 (27.8). For the same compound, the Dermatitis allergic (MAD All SN1011, N = 18) was 2 (11.1), the Dyspepsia (MAD All SN1011, N = 18) was 1 (5.6) and the “Increased ALT” value (MAD All SN1011, N = 18) was 2 (11.1). For the same compound, the “Increased AST” value (MAD All SN1011, N = 18) was 2 (11.1), the Increased blood bilirubin (MAD All SN1011, N = 18) was 2 (11.1) and the Increased blood cholesterol (MAD All SN1011, N = 18) was 0. The Increased blood creatinine (MAD All SN1011, N = 18) was 2 (11.1), the Increased blood triglycerides (MAD All SN1011, N = 18) was 6 (33.3) and the Lethargy (MAD All SN1011, N = 18) was 1 (5.6). For the same compound, the Mouth ulceration (MAD All SN1011, N = 18) was 1 (5.6), the Oropharyngeal pain (MAD All SN1011, N = 18) was 1 (5.6) and the Sinus arrythmia (MAD All SN1011, N = 18) was 1 (5.6). For the same compound, the “Treatment discontinuation due to AEs” value (MAD All SN1011, N = 18) was 0 and the “Upper respiratory tract infection” value (MAD All SN1011, N = 18) was 1 (5.6).
